≈ marks a conversion by molar mass, not a printed value. Calls of active or inactive are those of the source. No cut-off for these calls is given here.
What was measured:
[1] = test system: Stenotrophomonas maltophilia; assay: Antibacterial activity against Stenotrophomonas maltophilia isolate KJ by Etest; format: functional
[2] = test system: Stenotrophomonas maltophilia; assay: Antibacterial activity against Stenotrophomonas maltophilia isolate KJ deficient in L2 beta lactamase gene by Etest; format: functional
[3] = test system: Stenotrophomonas maltophilia; assay: Antibacterial activity against Stenotrophomonas maltophilia isolate KJ deficient in L1 beta lactamase gene at 50 ug/ml; format: functional, organism-based
[4] = test system: Stenotrophomonas maltophilia; assay: Antibacterial activity against Stenotrophomonas maltophilia isolate KJ deficient in L2 beta lactamase gene at 50 ug/ml; format: functional, organism-based
[5] = test system: Stenotrophomonas maltophilia; assay: Antibacterial activity against Stenotrophomonas maltophilia isolate KJ deficient in L1 beta lactamase gene by Etest; format: functional
[6] = test system: Stenotrophomonas maltophilia; assay: Ratio of induction of xylE gene expression in Stenotrophomonas maltophilia isolate KJ deficient in L1 beta lactamase gene to induction of xylE gene expression in Stenotrophomonas maltophilia isolate KJ deficient in L2 beta lactamase gene assessed as catechol 2,3-dioxygenase activity at 50 ug/ml; format: functional
[7] = test system: Stenotrophomonas maltophilia; assay: Antibacterial activity against Stenotrophomonas maltophilia isolate KJ deficient in L2 beta lactamase gene at 8 ug/ml; format: functional, organism-based
[8] = test system: Stenotrophomonas maltophilia; assay: Ratio of induction of xylE gene expression in Stenotrophomonas maltophilia isolate KJ deficient in L1 beta lactamase gene to induction of xylE gene expression in Stenotrophomonas maltophilia isolate KJ deficient in L2 beta lactamase gene assessed as catechol 2,3-dioxygenase activity at 8 ug/ml; format: functional
Method in brief: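 xylE reporter (C23O) assay in L1- or L2-knockout mutants of strain KJ. Overnight cultures diluted to OD450 0.15 and grown 0.5 h at 37°C, then exposed to β-lactam inducer, by default for 2.5 h. C23O activity measured in intact cells with OD450 recorded. Specific activity is nmol substrate converted/min per A450 unit. At least three repeats.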

[9] = test system: Stenotrophomonas maltophilia; assay: Antibacterial activity against Stenotrophomonas maltophilia isolate KJ deficient in L1 beta lactamase gene at 16 ug/ml; format: functional, organism-based
[10] = test system: Stenotrophomonas maltophilia; assay: Ratio of induction of xylE gene expression in Stenotrophomonas maltophilia isolate KJ deficient in L1 beta lactamase gene to induction of xylE gene expression in Stenotrophomonas maltophilia isolate KJ deficient in L2 beta lactamase gene assessed as catechol 2,3-dioxygenase activity at 16 ug/ml; format: functional
[11] = test system: Stenotrophomonas maltophilia; assay: Induction of xylE gene expression in Stenotrophomonas maltophilia isolate KJ deficient in L1 beta lactamase gene assessed maximum catechol 2,3-dioxygenase activity at 50 ug/ml after 3 hrs; format: functional, organism-based
Method in brief: (§1)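 xylE (catechol 2,3-dioxygenase) reporter induction in the L1 or L2 knockout of strain KJ. Overnight cultures were diluted to OD450 0.15 and grown 0.5 h at 37°C, then exposed to β-lactam inducer (default 50 μg/ml, 2.5 h). C23O activity was read in intact cells with OD450. 1 U = 1 nmol substrate/min; specific activity is U per A450 unit. Each experiment was run ≥3 times.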

[12] = test system: Stenotrophomonas maltophilia; assay: Induction of xylE gene expression in Stenotrophomonas maltophilia isolate KJ deficient in L2 beta lactamase gene assessed maximum catechol 2,3-dioxygenase activity at 1 ug/ml; format: functional, organism-based; method in brief: as §1
[13] = test system: Stenotrophomonas maltophilia; assay: Induction of xylE gene expression in Stenotrophomonas maltophilia isolate KJ deficient in L2 beta lactamase gene assessed maximum catechol 2,3-dioxygenase activity at 50 ug/ml after 2.5 hrs; format: functional, organism-based; method in brief: as §1
[14] = test system: Stenotrophomonas maltophilia; assay: Induction of xylE gene expression in Stenotrophomonas maltophilia isolate KJ deficient in L1 beta lactamase gene assessed maximum catechol 2,3-dioxygenase activity at 1 ug/ml; format: functional, organism-based; method in brief: as §1

SMILES	MIC [1] [µg/mL]	MIC [2] [µg/mL]	Activity [3]	Activity [4]	MIC [5] [µg/mL]	Ratio [6]	Activity [7]	Ratio [8]	Activity [9]	Ratio [10]	Activity [11]	Activity [12]	Activity [13]	Activity [14]
CC1(C)S[C@@H]2[C@H](NC(=O)[C@H](N)c3ccccc3)C(=O)N2[C@H]1C(=O)O [AMPICILLIN]	> 2050	> 2050	inactive	inactive	> 2050	0.9								
C[C@H]1[C@H](NC(=O)/C(=N\OC(C)(C)C(=O)O)c2csc(N)n2)C(=O)N1S(=O)(=O)O [AZTREONAM]	> 2050				> 2050		Active	7.9						
CC1(C)S[C@@H]2[C@H](NC(=O)C(C(=O)O)c3ccccc3)C(=O)N2[C@H]1C(=O)O (some centres undefined) [CARBENICILLIN]	1020 (≈ 2710 µM)	64 (≈ 169 µM)	inactive	inactive	1020 (≈ 2710 µM)	3.4								
CO/N=C(\C(=O)N[C@@H]1C(=O)N2C(C(=O)[O-])=C(C[N+]3(C)CCCC3)CS[C@H]12)c1csc(N)n1 [CEFEPIME]	64 (≈ 133 µM)	4 (≈ 8.32 µM)			64 (≈ 133 µM)									
CCN1CCN(C(=O)N[C@@H](C(=O)N[C@@H]2C(=O)N3C(C(=O)O)=C(CSc4nnnn4C)CS[C@H]23)c2ccc(O)cc2)C(=O)C1=O [CEFOPERAZONE]	128 (≈ 198 µM)	64 (≈ 99.1 µM)			32 (≈ 49.6 µM)				Active	1.4				
CO/N=C(\C(=O)N[C@@H]1C(=O)N2C(C(=O)O)=C(COC(C)=O)CS[C@H]12)c1csc(N)n1 [CEFOTAXIME]	256 (≈ 562 µM)	128 (≈ 281 µM)	inactive	inactive	128 (≈ 281 µM)	3.2								
CO[C@@]1(NC(=O)Cc2cccs2)C(=O)N2C(C(=O)O)=C(COC(N)=O)CS[C@@H]21 [CEFOXITIN]	1020 (≈ 2400 µM)	1020 (≈ 2400 µM)	inactive	inactive	128 (≈ 299 µM)	0.2								
CO/N=C(\C(=O)N[C@@H]1C(=O)N2C(C(=O)O)=C(CSc3nc(=O)c(O)nn3C)CS[C@H]12)c1csc(N)n1 [CEFTRIAXONE]	256 (≈ 462 µM)	128 (≈ 231 µM)	inactive	inactive	128 (≈ 231 µM)	5.5								
CO/N=C(\C(=O)N[C@@H]1C(=O)N2C(C(=O)O)=C(COC(N)=O)CS[C@H]12)c1ccco1 [CEFUROXIME]	2050 (≈ 4830 µM)	1020 (≈ 2410 µM)	inactive	inactive	1020 (≈ 2410 µM)	2.4					Active	Active	Active	Active
C[C@@H](O)[C@H]1C(=O)N2C(C(=O)O)=C(SCCNC=N)C[C@H]12 [IMIPENEM ANHYDROUS]	> 32	> 32			8 (≈ 26.7 µM)									
C[C@@H](O)[C@H]1C(=O)N2C(C(=O)O)=C(S[C@@H]3CN[C@H](C(=O)N(C)C)C3)[C@H](C)[C@H]12 [MEROPENEM]	> 32	> 32			0.5 (≈ 1.3 µM)									
CCN1CCN(C(=O)N[C@@H](C(=O)N[C@@H]2C(=O)N3[C@@H]2SC(C)(C)[C@@H]3C(=O)O)c2ccccc2)C(=O)C1=O [PIPERACILLIN]	1020 (≈ 1980 µM)	512 (≈ 989 µM)	inactive	inactive	256 (≈ 495 µM)	1.7								
